The list is not random: actives were taken first. Their share in the collection is about 3.5%.
Wnt bcat act: Wnt/beta-catenin pathway activation. Wnt/beta-catenin reporter cell assay, activator, plate reader. activation, % at 9.35 µM. hit rate 1.2% among 300,000. AID 743398; in the data active = activation above about 30%, passing the limit was not always enough; inconclusive = no clear call, values can overlap the other calls
esBAF inh: SWI/SNF esBAF complex inhibition; hit rate 2% among 350,000; mouse ES cells, Bmi1-luciferase knock-in reporter, 24 h; 100% = twice the neutral-well signal; reporter increase, % at 12.5 µM; in the data active = activation above about 40%; inconclusive = no clear call, values can overlap the other calls;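 note: a rise in the Bmi1 reporter signal indicates esBAF inhibition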
Cneo AK release: causes C. neoformans cell lysis. AID 651654. hit rate 0.2% among 360,000. lysis activity, % at 15 µM. adenylate kinase release luminescence, 4 h; normalised: neutral wells 0, clomiphene wells 100;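 active = mean lysis activity across replicates of at least 80%, whatever share of replicates individually reach that level; inactive = mean lysis activity below 80%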
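Assay system: Cryptococcus neoformans yeast cells / Dosing: single-point compound dose / Timing: 4 h at 37 °C static, read 1 h later / Measured by: luminescence of released adenylate kinase using an AK detection reagent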
Env fusion inh: blocks HIV Env-driven cell-cell fusion; HeLa-JRFL Env/CEM21 cell fusion, luciferase; inhibition, % at 12.3 µM; hit rate 1.1% among 360,000; AID 651610;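 active = mean replicate inhibition score of at least 50 and every replicate individually at or above 50; inconclusive = only one of the two criteria met; inactive = mean below 50 and not all replicates reaching 50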
ERAP1 HTS inh: ERAP1 (human) enzyme inhibition; recombinant ERAP1, Leu-AMC fluorescence, 60 min; inhibition, % at 10.7 µM; hit rate 0.15% among 340,000;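 active = mean replicate inhibition of at least 30%, or all replicates individually reaching that 30% level; inactive = mean below 30% and not every replicate reaching it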
Target sequence (Q9NZ08 whole entry, looked up): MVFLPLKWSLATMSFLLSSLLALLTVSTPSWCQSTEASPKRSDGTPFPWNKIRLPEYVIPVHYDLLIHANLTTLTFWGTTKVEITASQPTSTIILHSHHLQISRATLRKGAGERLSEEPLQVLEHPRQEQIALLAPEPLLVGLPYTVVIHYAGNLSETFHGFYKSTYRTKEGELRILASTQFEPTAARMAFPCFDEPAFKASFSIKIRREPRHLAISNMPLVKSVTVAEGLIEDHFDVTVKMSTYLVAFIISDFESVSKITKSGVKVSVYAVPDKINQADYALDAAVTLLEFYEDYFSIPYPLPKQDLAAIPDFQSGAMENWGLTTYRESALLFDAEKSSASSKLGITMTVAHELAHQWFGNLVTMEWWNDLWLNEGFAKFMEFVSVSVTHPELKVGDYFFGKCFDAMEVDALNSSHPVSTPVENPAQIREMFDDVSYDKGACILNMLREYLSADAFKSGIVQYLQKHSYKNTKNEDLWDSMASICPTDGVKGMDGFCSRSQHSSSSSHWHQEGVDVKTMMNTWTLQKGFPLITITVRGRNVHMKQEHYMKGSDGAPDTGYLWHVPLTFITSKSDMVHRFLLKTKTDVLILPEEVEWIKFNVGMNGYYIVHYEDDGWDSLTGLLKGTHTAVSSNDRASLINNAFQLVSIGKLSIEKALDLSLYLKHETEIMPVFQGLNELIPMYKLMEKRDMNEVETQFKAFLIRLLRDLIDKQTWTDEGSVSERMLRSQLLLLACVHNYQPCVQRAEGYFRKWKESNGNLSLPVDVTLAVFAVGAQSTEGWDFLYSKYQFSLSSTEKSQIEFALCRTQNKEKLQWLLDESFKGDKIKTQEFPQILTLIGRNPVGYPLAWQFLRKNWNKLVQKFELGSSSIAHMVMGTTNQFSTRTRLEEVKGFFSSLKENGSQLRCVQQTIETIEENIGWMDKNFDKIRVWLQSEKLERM
MITF act: activators of MITF-driven TRPM1 promoter activity in SK-MEL-5 cells; hit rate 0.75% among 300,000; SK-MEL-5 TRPM1-promoter luciferase, 24 h; % of positive control, neutral wells = 0; activation, % at 12.5 µM;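 active = mean activation of at least 80% with every replicate also reaching 80%; inconclusive = mean reaches 80% but some replicate falls short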
Of the large screens only hits and unclear results are named; the others gave an inactive call; [ ] = another dose, or the depositor's remark.

COc1ccc(Cc2c(-c3cccc(Cl)c3)nc3ccc(Br)cn23)c(C)c1	esBAF inh 51 (no result: MITF act)
Cc1noc(C)c1NC(=O)Nc1ccc2c(c1)C(=O)N([C@H](C)CO)C[C@@H](C)[C@@H](CN(C)S(=O)(=O)c1cn(C)cn1)O2	none (no result: Wnt bcat act, Env fusion inh, MITF act)
O=S(=O)(N[C@@H]1CC[C@@H](CCn2cc(-c3ccccn3)nn2)O[C@H]1CO)c1cccc(Cl)c1	none (no result: Wnt bcat act, MITF act)
COc1ccc(CCn2c(C)cc(C(=O)CSc3nc(N)cc(=O)[nH]3)c2C)cc1	Env fusion inh 70 (no result: Wnt bcat act, ERAP1 HTS inh)
Cc1ccc(C(=O)Nc2ccc3c(c2)CCC3)o1	none (no result: Wnt bcat act, ERAP1 HTS inh)
COCCCNC(=O)C1CCN(C(=O)c2oc3cc4sc(N(C)C)nc4cc3c2C)CC1	esBAF inh 48.6, MITF act inconclusive
COc1ccc(-c2csc(Nc3ccc(Oc4ccccc4)cc3)n2)cc1	Env fusion inh 77.2 (no result: ERAP1 HTS inh, MITF act)
CCOc1ccc(C2=CC(=O)C[C@H](c3ccc(OC)cc3)C2)cc1	esBAF inh 76.0 (no result: MITF act)
FC(F)(F)c1ccccc1/C=N/Nc1ccccn1	none (no result: esBAF inh, Cneo AK release)
O=C(C[C@@H]1CC[C@@H](NC(=O)C2CCOCC2)[C@@H](CO)O1)Nc1nccs1	none (no result: Wnt bcat act, MITF act)
CC(C)CC#Cc1ccc2c(c1)O[C@H](CN(C)Cc1cncnc1)[C@@H](C)CN([C@H](C)CO)S2(=O)=O	none (no result: Wnt bcat act, MITF act)
CO[C@H]1CN(C)C(=O)c2cc(NC(=O)NC3CCCCC3)ccc2OC[C@@H](C)N(CC2CC2)C[C@@H]1C	none (no result: Wnt bcat act, Env fusion inh, MITF act)
O=C(O)C[C@@H]1C=C[C@H](NC(=O)c2ccncc2)[C@@H](CO)O1	none (no result: Wnt bcat act, MITF act)
Cc1nn2cc(-c3ccc(Cl)cc3)cnc2c1Cl	Wnt bcat act 32, esBAF inh 72, MITF act 126
CC(C)c1nnc(NC(=O)c2ccc3ccccc3c2)s1	none
CCCCNC(=O)O[C@@H]1C[C@H]2CCCC(=O)N3CC[C@@H](C1)[C@@H]23	none
COc1cccc(C(=O)Nc2sc3c(c2C(=O)O)CCCC3)c1	esBAF inh 55
CCSc1nnc(N2C(=O)CC(c3ccsc3)C3=C2CC(C)(C)CC3=O)s1 (stereo unspecified)	Env fusion inh 58.3
C[C@@]12C(=O)Nc3ccc(F)cc3C(=O)N1[C@H]1c3cc(Br)ccc3OC[C@@H]1[C@@H]2c1ccccc1	Env fusion inh 56.9
CC1=CC(C)(C)N(C(=O)c2ccccc2)c2ccc(C)cc21	Env fusion inh 94 (no result: Wnt bcat act, ERAP1 HTS inh)
Cc1cc(C(=O)COC(=O)c2cccc(S(=O)(=O)N(C)C)c2)c(C)n1CC1CCCO1 (stereo unspecified)	Wnt bcat act 37, MITF act inconclusive (no result: esBAF inh)
C[C@@H]1CN([C@H](C)CO)C(=O)c2cc(NC(=O)Nc3cccc4ccccc34)ccc2O[C@@H]1CN(C)Cc1ccc(C(F)(F)F)cc1	Env fusion inh 73.6[16.7 µM] (no result: Wnt bcat act, MITF act)
CN(C)c1ccc(/C=C/c2cccc[n+]2[O-])cc1	none (no result: ERAP1 HTS inh, MITF act)
Cc1ccnc(NC(=O)c2ccc(Br)s2)c1	Wnt bcat act 35
Cc1cc(Cl)c2oc(C(=O)N(CCO)Cc3ccccc3)c(C)c2c1	none
CCCn1c(C)cc(C(=O)Cn2nnc3ccccc3c2=O)c1C	Wnt bcat act 46 (no result: esBAF inh, Cneo AK release)
O=C(Nc1nccs1)c1ccc(Cl)s1	esBAF inh 52
O=C(NCc1cccc2ccccc12)c1cccs1	esBAF inh 55
COc1ccc(/C(N)=N/OC(=O)Cc2cccs2)cc1	esBAF inh 60, MITF act inconclusive (no result: Env fusion inh)
COc1ccccc1C(O)Cc1nc2ccccc2n1C (stereo unspecified)	esBAF inh 48 (no result: Wnt bcat act, Env fusion inh, ERAP1 HTS inh)
Cc1cc(Cl)ccc1OCC(=O)OCC(=O)Nc1cccnc1Cl	none
O=C(N/N=C/c1ccncc1)c1nc2ccccc2c(=O)[nH]1	none (no result: esBAF inh, Cneo AK release, ERAP1 HTS inh)
C[C@@H]1CCCCO[C@@H](CN(C)C(=O)NC2CCCCC2)[C@@H](C)CN([C@@H](C)CO)C(=O)c2cc(NC(=O)Nc3cccc4ccccc34)ccc2O1	none (no result: Wnt bcat act, MITF act)
CC(=O)N1CC2(C1)[C@H](c1ccc(-c3ccccc3C)cc1)[C@H](CO)N2C(C)=O	none (no result: Wnt bcat act, esBAF inh, Cneo AK release, Env fusion inh, MITF act)

Source: PubChem BioAssay (Broad Institute)
